The nature of data set [1]: Therapeutic index, ratio of LD50 for rat allografted with rat Walker 256 cells to ED10 for antitumor activity against rat Walker 256 cells intramuscularly allografted in rat. Format: cell-based. As to conditions: read-out: TI. The method, boiled down: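 Therapeutic index is LD50/ED10 in the Walker 256 solid tumour system. ED10 is the dose giving a 10% tumour weight reduction, with values extrapolated from dose-response data.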

The test system of data set [2] is W256. Briefly: Antitumor activity against rat Walker 256 cells intramuscularly allografted in rat assessed as survival rate at 0.23 mg/kg, qd administered for 5 days. Format: functional, organism-based. Also on record: dose 0.23 mg/kg. Put shortly:
(§1)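 Rats bearing Walker 256 carcinoma as a solid tumor; lines 1-8 use a cytoxan-resistant Walker 256 subline. Dosed once daily for 5 days. Treated (T) and untreated control (C) groups are compared, and the response is given as T/C percentage, reflecting increase in survival time. Host weight change is the average weight change of the test group minus that of the controls, in grams.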

Data set [3] has as its system W256. Briefly: Antitumor activity against rat Walker 256 cells intramuscularly allografted in rat assessed as tumor growth inhibition at 0.23 mg/kg, qd administered for 5 days relative to control. Format: functional. As to conditions: W256, im, 120 h, route intramuscular, read-out: TGI. The method, boiled down:
(§2)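 Dosed once daily for 5 days. Response is tumor progression in treated (T) versus untreated control (C) animals, expressed as T/C percentage. Host weight change is reported as the average net weight change of the test group minus that of the controls, in grams.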

The test system of data set [4] is Rattus norvegicus. Briefly: Toxicity in rat allografted with rat Walker 256 cells intramuscularly assessed as change in body weight at 0.23 mg/kg, qd administered for 5 days. Also on record: dose 0.23 mg/kg, route intramuscular. The settings on record: in vivo, im, 120 h. Format: organism-based. The method, boiled down:
(§3)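 Walker 256 carcinoma solid-tumour system in rats (parent line, or the line resistant to cytoxan). Dosing was one injection per day for 5 days. Toxicity was taken as the average net body-weight change of the treated group minus the average net weight change of the untreated tumour-bearing controls, in grams.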

Data set [5] concerns Rattus norvegicus. As to the kind of experiment: Toxicity in rat allografted with rat Walker 256 cells intramuscularly assessed as change in body weight at 0.78 mg/kg, qd administered for 5 days. Format: organism-based. On the set-up: dose 0.78 mg/kg, route intramuscular. As to conditions: in vivo, im, 120 h. Put shortly:
as §3

Data set [6] concerns W256. Briefly: Antitumor activity against rat Walker 256 cells intramuscularly allografted in rat assessed as tumor growth inhibition at 3.12 mg/kg, qd administered for 5 days relative to control. Format: functional. As to conditions: W256, im, 120 h, route intramuscular, read-out: TGI. Put shortly:
(§4)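 Walker 256 carcinoma grown as a solid tumour in rats, with one injection daily for 5 days. Response is given as T/C %, the treated-group measure over the untreated-control tumour measure; a smaller value means more activity. Host toxicity is the mean net weight change of treated minus control animals, in grams.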

For data set [7], the system named is W256. Briefly: Antitumor activity against rat Walker 256 cells intramuscularly allografted in rat assessed as survival rate at 6.25 mg/kg, qd administered for 5 days. Format: functional, organism-based. On the set-up: dose 6.25 mg/kg. The method, boiled down:
as §1

The nature of data set [8]: Toxicity in rat allografted with rat Walker 256 cells intramuscularly. Format: organism-based.
Data set [9] relates to W256. Briefly: Antitumor activity against rat Walker 256 cells intramuscularly allografted in rat assessed as tumor growth inhibition at 0.78 mg/kg, qd administered for 5 days relative to control. Format: functional. The settings on record: W256, im, 120 h, route intramuscular, read-out: TGI. Put shortly:
as §2

The subject of data set [10] is W256. Briefly: Antitumor activity against rat Walker 256 cells intramuscularly allografted in rat assessed as survival rate at 0.78 mg/kg, qd administered for 5 days. Format: functional, organism-based. On the set-up: dose 0.78 mg/kg. The method, boiled down:
as §1

The subject of data set [11] is Rattus norvegicus. As to the kind of experiment: Toxicity in rat allografted with rat Walker 256 cells intramuscularly assessed as change in body weight at 6.25 mg/kg, qd administered for 5 days. Format: organism-based. On the set-up: dose 6.25 mg/kg, route intramuscular. As to conditions: in vivo, im, 120 h. The method, boiled down: as §3
Data set [12] concerns Rattus norvegicus. Briefly: Toxicity in rat allografted with rat Walker 256 cells intramuscularly assessed as change in body weight at 3.12 mg/kg, qd administered for 5 days. As to conditions: in vivo, im, 120 h. On the set-up: dose 3.12 mg/kg, route intramuscular. Format: organism-based. Put shortly:
as §3

Data set [13] concerns W256. As to the kind of experiment: Antitumor activity against rat Walker 256 cells intramuscularly allografted in rat assessed as tumor growth inhibition at 0.47 mg/kg, qd administered for 5 days relative to control. Format: functional. As to conditions: W256, im, 120 h, route intramuscular, read-out: TGI. Put shortly: as §2
Data set [14] has as its system W256. As to the kind of experiment: Antitumor activity against rat Walker 256 cells intramuscularly allografted in rat assessed as tumor growth inhibition. Format: functional. As to conditions: W256, im. The method, boiled down:
as §2

Data set [15] concerns Rattus norvegicus. Briefly: Toxicity in rat allografted with rat Walker 256 cells intramuscularly assessed as mortality at 12 mg/kg administered as single dose. Format: organism-based. Also on record: dose 12 mg/kg, route intramuscular. The settings on record: in vivo, im. Put shortly:
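Walker 256 solid-tumour system in rats. A single dose level of 12.0 mg/kg was given as one injection. Toxic deaths were recorded, and tumour presence was checked when the animals were sacrificed.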

The subject of data set [16] is Rattus norvegicus. As to the kind of experiment: Toxicity in rat allografted with rat Walker 256 cells intramuscularly assessed as change in body weight at 1.56 mg/kg, qd administered for 5 days. Also on record: dose 1.56 mg/kg, route intramuscular. Format: organism-based. The settings on record: in vivo, im, 120 h. The method, boiled down: as §3
Data set [17] concerns W256. Briefly: Antitumor activity against rat Walker 256 cells intramuscularly allografted in rat assessed as survival rate at 0.47 mg/kg, qd administered for 5 days. Format: functional, organism-based. On the set-up: dose 0.47 mg/kg. Put shortly:
as §1

The subject of data set [18] is W256. As to the kind of experiment: Antitumor activity against rat Walker 256 cells intramuscularly allografted in rat assessed as survival rate at 3.12 mg/kg, qd administered for 5 days. Format: functional, organism-based. On the set-up: dose 3.12 mg/kg. The method, boiled down: as §1
The test system of data set [19] is W256. Briefly: Antitumor activity against rat Walker 256 cells intramuscularly allografted in rat assessed as tumor growth inhibition at 6.25 mg/kg, qd administered for 5 days relative to control. Format: functional. As to conditions: W256, im, 120 h, route intramuscular, read-out: TGI. Put shortly: as §4
Data set [20] concerns W256. As to the kind of experiment: Antitumor activity against rat Walker 256 cells intramuscularly allografted in rat assessed as tumor incidence at 12 mg/kg administered as single dose. Also on record: dose 12 mg/kg. Format: functional, organism-based. The method, boiled down:
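Walker 256 solid tumour in rats, given one injection at 12.0 mg/kg. Tumours and toxic deaths were recorded at sacrifice.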

The subject of data set [21] is Rattus norvegicus. Briefly: Toxicity in rat allografted with rat Walker 256 cells intramuscularly assessed as change in body weight at 0.47 mg/kg, qd administered for 5 days. Format: organism-based. As to conditions: in vivo, im, 120 h. On the set-up: dose 0.47 mg/kg, route intramuscular. Put shortly:
as §3

The subject of data set [22] is W256. As to the kind of experiment: Antitumor activity against rat Walker 256 cells intramuscularly allografted in rat assessed as survival rate at 1.56 mg/kg, qd administered for 5 days. Also on record: dose 1.56 mg/kg. Format: functional, organism-based. The method, boiled down:
as §1

Data set [23] relates to W256. As to the kind of experiment: Antitumor activity against rat Walker 256 cells intramuscularly allografted in rat assessed as tumor growth inhibition at 1.56 mg/kg, qd administered for 5 days relative to control. As to conditions: W256, im, 120 h, route intramuscular, read-out: TGI. Format: functional. The method, boiled down: as §2

The values that follow come from ChEMBL document CHEMBL3272018, “Synthesis of aziridinylallylaminophosphine oxides and sulfides as potential adjuvant cancer chemotherapeutic agents” (J Med Chem, 1976).

Activity calls are given as the source filed them. No cut-off for these calls is given here.

The term LD50 denotes the dose expected to kill half of the subjects tested. High values mean a less toxic substance, low ones a more toxic substance. In the case of `C=CCN(CC=C)P(=O)(N(CC=C)CC=C)N1CC1C` (stereo not drawn), the selectivity ratio in [1] was found to be 125. Further, the outcome with W256 [2], in the data set on W256 [7], in the data set with W256 [10], in the data set with W256 [17], in the data set on W256 [18] and in the data set on W256 [20] was Active. Also, the result in the data set with W256 [22] was Active. For the same molecule, the inhibition in vivo at 0.23 mg/kg with W256 [3] is 33%. In addition, the Activity in the data set on Rattus norvegicus [4] was -3 g; with Rattus norvegicus [5] it was -8 g; in the data set on Rattus norvegicus [11], -28 g; with Rattus norvegicus [12], -15 g; in the data set with Rattus norvegicus [15], “Non-toxic”; with Rattus norvegicus [16] it was -22 g. For the same molecule, the Activity in the data set with Rattus norvegicus [21] is -15 g. In addition, the inhibition in vivo at 3.12 mg/kg with W256 [6] is 1%. In [8], this molecule returned an LD50 of 75 mg/kg. Besides, the inhibition in vivo at 0.78 mg/kg with W256 [9] came to 4%. Besides, the inhibition in vivo at 0.47 mg/kg in the data set with W256 [13] was 2%. Besides, in the data set on W256 [14], the ED10 was found to be 0.62 mg/kg. For the same molecule, the inhibition in vivo at 6.25 mg/kg in the data set with W256 [19] came to 3%. The inhibition in vivo at 1.56 mg/kg in the data set with W256 [23] came out at 2%.
